# Measurements published in ChEMBL document CHEMBL3612064, “Oxidative Reactivities of 2-Furylquinolines: Ubiquitous Scaffolds in Common High-Throughput Screening Libraries” (J Med Chem, 2015).
# Several values for one entry are separate records, joined by “and”; a condition that tells them apart may be missing. Identical values can stand only once. Activity calls are given as the source filed them. The calls are words filed in the database; no cut-off is given here.
# What was measured:
# [1] = Stability in DMSO solution assessed as parent compound remaining at 10 mM incubated for 38 days exposed to laboratory air by HPLC method
# [2] = Drug metabolism assessed as compound formation using compound-1 by LC-MS method; assay type: physicochemical
# Outline: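 10 mM DMSO stocks were gently shaken at 25 °C open to air and analysed on day 38 by LC-MS. The LC-MS used a C18 column (0.5 × 150 mm, 5 μm) at 15 μL/min with trifluoroacetic and formic acid modifiers, and an ion-trap MS in positive-ion mode. Decomposition products were scored as detected or not detected.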
# [3] = Drug metabolism assessed as oxidative compound decompostion after irradiation with visible light under oxygen-saturated environment in presence of rose bengal photosensitizer using compound-1 by LC/MS method; assay type: physicochemical
# [4] = molecular target: T1, DNA dC->dU-editing enzyme APOBEC-3G (Homo sapiens, UniProt Q9HC16); assay: Inhibition of APOBEC3G (unknown origin) assessed as remaining enzyme activity at 200 uM using ssDNA oligomer 5'-6-FAM-AAA-TAT-TCC-CTA-ATA-GAT-AAT-GTG-A-TAMRA-3' by fluorescence-based deamination assay
# Outline: (§1)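 Recombinant A3G was expressed and purified. A freshly prepared DMSO stock (day 0) was tested in dose response up to 200 μM. The read-out was the fluorescence-based ssDNA C-to-U deamination assay with a 5'-6-FAM/3'-TAMRA oligo, detected after uracil DNA glycosylase processing. Performed in triplicate, mean ± SD.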
# [5] = Drug metabolism in DMSO solution assessed as compound formation incubated for 38 days exposed to laboratory air by LC/MS method; assay type: physicochemical; conditions: 912 h
# [6] = molecular target: T1, DNA dC->dU-editing enzyme APOBEC-3G; assay: Inhibition of APOBEC3G (unknown origin) assessed as remaining enzyme activity at 200 uM incubated for […] using ssDNA oligomer 5'-6-FAM-AAA-TAT-TCC-CTA-ATA-GAT-AAT-GTG-A-TAMRA-3' by fluorescence-based deamination assay
# [7] = molecular target: T1, DNA dC->dU-editing enzyme APOBEC-3G; assay: Inhibition of APOBEC3G (unknown origin) up to 200 uM incubated for 3 to 72 days using ssDNA oligomer 5'-6-FAM-AAA-TAT-TCC-CTA-ATA-GAT-AAT-GTG-A-TAMRA-3' by fluorescence-based deamination assay; conditions: TDE = time-dependent effect
# Outline: (§2)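 A DMSO stock of the compound was aged in a closed microcentrifuge tube at 20-22 °C on the bench. The same stock was re-tested against recombinant A3G in dose response up to 200 μM at days 3, 21, 38 and 72. The assay was the fluorescence-based C-to-U deamination assay on a 6-FAM/TAMRA ssDNA oligo, with uracil DNA glycosylase in the read-out. Triplicates, mean ± SD.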
# [8] = molecular target: T1, DNA dC->dU-editing enzyme APOBEC-3G; assay: Inhibition of APOBEC3G (unknown origin) fluorescence-based ssDNA C-to-U deaminase assay
# [9] = molecular target: T1, DNA dC->dU-editing enzyme APOBEC-3G; assay: Inhibition of APOBEC3G (unknown origin) assessed as remaining enzyme activity at 200 uM incubated for 21 days using ssDNA oligomer 5'-6-FAM-AAA-TAT-TCC-CTA-ATA-GAT-AAT-GTG-A-TAMRA-3' by fluorescence-based deamination assay
# Outline: as §2
# [10] = molecular target: T1, DNA dC->dU-editing enzyme APOBEC-3G; assay: Inhibition of APOBEC3G (unknown origin) up to 200 uM using ssDNA oligomer 5'-6-FAM-AAA-TAT-TCC-CTA-ATA-GAT-AAT-GTG-A-TAMRA-3' by fluorescence-based deamination assay
# Outline: as §1
# [11] = molecular target: DNA dC->dU-editing enzyme APOBEC-3A (Homo sapiens, UniProt P31941); assay: Inhibition of APOBEC3A (unknown origin) by fluorescence-based ssDNA C-to-U deaminase assay
# Outline: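 Recombinant purified A3A was tested in dose-response up to 200 μM, with compound from DMSO stock. C-to-U deamination was read by fluorescence from the 6-FAM/TAMRA-labelled probe in a coupled uracil DNA glycosylase step, and IC50 was taken from the dose-response curve.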
# [12] = Toxicity against HEK293T cells assessed as cell viability at 50 uM incubated for 5 days; assay type: cell-based, HEK-293T; conditions: human, read-out: Activity
# [13] = molecular target: T1, DNA dC->dU-editing enzyme APOBEC-3G; assay: Inhibition of APOBEC3G (unknown origin) assessed as remaining enzyme activity at 200 uM incubated for 3 days using ssDNA oligomer 5'-6-FAM-AAA-TAT-TCC-CTA-ATA-GAT-AAT-GTG-A-TAMRA-3' by fluorescence-based deamination assay
# Outline: as §2
# [14] = molecular target: T1, DNA dC->dU-editing enzyme APOBEC-3G; assay: Inhibition of APOBEC3G (unknown origin) assessed as remaining enzyme activity at 200 uM incubated for 38 days using ssDNA oligomer 5'-6-FAM-AAA-TAT-TCC-CTA-ATA-GAT-AAT-GTG-A-TAMRA-3' by fluorescence-based deamination assay
# Outline: as §2
# [15] = Drug metabolism assessed as oxidative compound decompostion after irradiation with visible light under oxygen-saturated environment using [18]O2 in presence of rose bengal photosensitizer using by LC/MS method; assay type: physicochemical
# [16] = molecular target: T1, DNA dC->dU-editing enzyme APOBEC-3G; assay: Inhibition of APOBEC3G (unknown origin) using ssDNA oligomer 5'-6-FAM-AAA-TAT-TCC-CTA-ATA-GAT-AAT-GTG-A-TAMRA-3' by fluorescence-based deamination assay
# Outline: as §1
# [17] = molecular target: T1, DNA dC->dU-editing enzyme APOBEC-3G; assay: Inhibition of APOBEC3G (unknown origin) assessed as reduction enzyme efficiency at 200 uM using ssDNA oligomer 5'-6-FAM-AAA-TAT-TCC-CTA-ATA-GAT-AAT-GTG-A-TAMRA-3' by fluorescence-based deamination assay
# Outline: as §1
# [18] = Drug level assessed as compound formation using compound-1 in DMSO incubated for 16 months by 1H and 13C NMR method; assay type: physicochemical; conditions: 11688 h
# [19] = Drug level assessed as compound formation using compound-1 in DMSO incubated for 16 months by IR method; assay type: physicochemical; conditions: 11688 h
# [20] = Drug metabolism assessed as formation of oxidative decomposition products by LC-MS method; assay type: physicochemical
# [21] = Drug level assessed as compound formation using compound-1 in DMSO incubated for 16 months by LC-MS method; assay type: physicochemical; conditions: 11688 h
# T1 sequence (Q9HC16 whole entry): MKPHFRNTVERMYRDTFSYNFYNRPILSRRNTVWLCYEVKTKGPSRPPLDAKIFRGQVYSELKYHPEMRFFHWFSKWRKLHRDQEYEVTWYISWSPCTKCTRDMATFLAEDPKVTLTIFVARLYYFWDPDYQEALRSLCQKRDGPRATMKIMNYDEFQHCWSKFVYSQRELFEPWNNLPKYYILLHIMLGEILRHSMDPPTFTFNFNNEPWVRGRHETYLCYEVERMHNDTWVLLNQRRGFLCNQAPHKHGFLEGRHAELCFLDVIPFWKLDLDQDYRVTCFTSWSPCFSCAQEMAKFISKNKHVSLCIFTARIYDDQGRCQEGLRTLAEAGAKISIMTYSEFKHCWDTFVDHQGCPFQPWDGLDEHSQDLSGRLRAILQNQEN
# Sequence of DNA dC->dU-editing enzyme APOBEC-3A (P31941 whole entry): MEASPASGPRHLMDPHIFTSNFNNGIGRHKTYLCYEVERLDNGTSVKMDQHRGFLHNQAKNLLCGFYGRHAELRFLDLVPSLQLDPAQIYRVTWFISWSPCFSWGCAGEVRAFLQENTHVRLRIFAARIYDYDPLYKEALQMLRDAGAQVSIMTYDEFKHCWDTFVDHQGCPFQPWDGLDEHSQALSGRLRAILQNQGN
compound,measurement,setting,value
Cc1cccc(NC(=O)c2cc(-c3ccc(C)o3)nc3ccccc23)n1,"remaining at 912 h, 10000 µM",[1],73%
COC(=O)c1cc(NC(=O)c2cc(-c3ccc(C)o3)nc3ccccc23)cc(C(=O)OC)c1,"remaining at 912 h, 10000 µM",[1],19%
CC1(OO)C=CC(O)(c2cc(C(=O)Nc3nnc(-c4ccncc4)s3)c3ccccc3n2)O1 (configuration not stated),Drug metabolism,[2],metabolite_detected
same,Drug metabolism,[3],metabolite_detected
same,inhibition,[4],inactive
Nc1nnc(-c2ccncc2)s1,inhibition,[4],inactive
O=C(NNC(=O)c1cc(-c2ccco2)nc2ccccc12)NC1CCCCC1,"remaining at 912 h, 10000 µM",[1],64%
O=C(O)c1ccnc(-c2ccco2)c1,"remaining at 912 h, 10000 µM",[1],92%
Cc1ccc(-c2cc(C(=O)NC3CCCCC3)c3ccccc3n2)o1,"remaining at 912 h, 10000 µM",[1],54%
Cc1ccc(-c2cc(C(=O)O)c3ccccc3c2)o1,"remaining at 912 h, 10000 µM",[1],82%
Cc1ccc(-c2cc(C(=O)NCc3ccc4c(c3)OCO4)c3ccccc3n2)o1,"remaining at 912 h, 10000 µM",[1],56%
Cc1ccc(-c2ccc3ccccc3n2)o1,"remaining at 912 h, 10000 µM",[1],102%
Cc1ccc(-c2cc(C(=O)N3CCN(S(C)(=O)=O)CC3)c3ccccc3n2)o1,"remaining at 912 h, 10000 µM",[1],26%
O=C(O)/C=C\C(=O)c1cc(C(=O)Nc2nnc(-c3ccncc3)s2)c2ccccc2n1,Drug metabolism,[5],metabolite_detected
Cc1ccc(-c2cc(C(=O)Nc3nnc(-c4ccncc4)s3)c3ccccc3n2)o1,Activity,[6],29%
same,inhibition,[7],tde
same,IC50,[8],10.8 µM and 50.3 µM
same,Activity,[9],55%
same,inhibition,[10],inactive
same,IC50,[11],2.8 µM and 9.8 µM
same,"remaining at 912 h, 10000 µM",[1],6%
same,"viability at 120 h, 50 µM",[12],> 85%
same,Activity,[13],82%
same,Activity,[14],29%
same,Drug metabolism,[15],metabolite_detected
O=C(Nc1nnc(-c2ccncc2)s1)c1cc(-c2ccco2)cc2ccccc12,"remaining at 912 h, 10000 µM",[1],0%
O=C(O)c1cc(-c2ccco2)cc2ccccc12,"remaining at 912 h, 10000 µM",[1],89%
O=C(O)c1cc(C(=O)Nc2nnc(-c3ccncc3)s2)c2ccccc2n1,Drug metabolism,[2],metabolite_detected
same,Drug metabolism,[5],metabolite_detected
same,Drug metabolism,[3],metabolite_detected
same,Activity,[4],43%
Cc1ccc(-c2cc(C(=O)O)c3ccccc3n2)o1,"remaining at 912 h, 10000 µM",[1],83%
c1coc(-c2ccc3ccccc3n2)c1,"remaining at 912 h, 10000 µM",[1],117%
O=CCC(=O)c1cc(C(=O)Nc2nnc(-c3ccncc3)s2)c2ccccc2n1,Drug metabolism,[5],metabolite_detected
Cc1ccc(-c2cc(C(=O)O)ccn2)o1,"remaining at 912 h, 10000 µM",[1],85%
CC1(O)C=CC(OO)(c2cc(C(=O)Nc3nnc(-c4ccncc4)s3)c3ccccc3n2)O1 (configuration not stated),Drug metabolism,[2],metabolite_detected
same,Drug metabolism,[3],metabolite_detected
same,inhibition,[4],inactive
CC(=O)/C=C\C(=O)c1cc(C(=O)Nc2nnc(-c3ccncc3)s2)c2ccccc2n1,Drug metabolism,[2],metabolite_detected
same,Drug metabolism,[5],metabolite_detected
same,IC50,[16],20 µM
same,Drug metabolism,[3],metabolite_detected
O=C(Nc1nnc(-c2ccncc2)s1)c1cc(=O)[nH]c2ccccc12,inhibition,[17],50%
same,Drug metabolism,[5],metabolite_detected
same,Drug metabolism,[18],metabolite_detected
same,Drug metabolism,[19],metabolite_detected
same,Drug metabolism,[20],metabolite_detected
same,Drug metabolism,[3],metabolite_detected
same,Activity,[4],83%
same,Drug metabolism,[21],metabolite_detected
O=C(Nc1nnc(-c2ccncc2)s1)c1ccnc(-c2ccco2)c1,"remaining at 912 h, 10000 µM",[1],90%
Cc1ccc(-c2cc(C(=O)Nc3nnc(-c4ccncc4)s3)c3ccccc3c2)o1,"remaining at 912 h, 10000 µM",[1],25%
O=C(O)c1cc(-c2ccco2)nc2ccccc12,"remaining at 912 h, 10000 µM",[1],69%
O=C(Nc1nnc(-c2ccncc2)s1)c1cc(-c2ccco2)nc2ccccc12,"remaining at 912 h, 10000 µM",[1],101%
Cc1ccc(-c2cc(C(=O)Nc3nnc(-c4ccncc4)s3)ccn2)o1,"remaining at 912 h, 10000 µM",[1],34%
COc1ccc(CCNC(=O)c2cc(-c3ccc(C)o3)nc3ccccc23)cc1,"remaining at 912 h, 10000 µM",[1],84%
Cc1ccc(-c2cc(C(=O)NC(C)C3CCCO3)c3ccccc3n2)o1 (configuration not stated),"remaining at 912 h, 10000 µM",[1],55%
